{"source": "paper PMC8024882", "about": "(Toxicology Reports, 2021)", "key": {"[1]": {"tested_on": "human dermal fibroblasts (HDFs)", "assay": "MTT dose response assay, HDFs in 2D and 3D PCL 96-well plates", "assay_type": "cell-based", "conditions": "HDF, 72 h, mean of three experiments ± SEM", "how_it_was_run": "(§1)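 Accutase-detached cells seeded at 7000 (2D) or 21,000 (3D; O2-plasma-treated, ethanol-sterilized PCL fibre-mesh wells) per 180 μL. After 24 h normoxic attachment, compound added, then 72 h at 18 % O2/5 % CO2 or 1 % O2. MTT (20 μL of 5 mg/mL) 2 h; formazan dissolved in DMSO (2D 15 min, 3D 2 h shaking); absorbance background-subtracted. IC50 = 50 % MTT reduction; ≥3 experiments, 3–6 wells/concentration.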"}, "[2]": {"tested_on": "JIMT-1 breast cancer cells", "assay": "MTT dose response assay, JIMT-1 cells in 2D and 3D PCL 96-well plates", "assay_type": "cell-based, human", "conditions": "JIMT-1, 2D culture, hypoxia (1 % O2), 72 h, mean of three experiments ± SEM", "how_it_was_run": "as §1"}, "JIMT-1 cells": {"tested_on": "JIMT-1 cells", "conditions": "JIMT-1, 2D cultures, normoxia, FBS-supplemented medium; cited from earlier work"}}, "data": [{"substance": "salinomycin analogue 20-ethyl carbonate-Na [SAEC]", "values": [{"measurement": "IC50", "setting": "[1]; 2D culture, hypoxia (1 % O2)", "value": "239 ± 6.2", "unit": "nM"}, {"measurement": "IC50", "setting": "[1]; 2D culture, normoxia (18 % O2)", "value": "97.7 ± 11.8", "unit": "nM"}, {"measurement": "IC50", "setting": "[1]; 3D culture, hypoxia (1 % O2)", "value": "316 ± 35.1", "unit": "nM"}, {"measurement": "IC50", "setting": "[1]; 3D culture, normoxia (18 % O2)", "value": "150 ± 34.4", "unit": "nM"}, {"measurement": "IC50", "setting": "[2]", "value": "80.4 ± 13.3", "unit": "nM"}, {"measurement": "IC50", "setting": "JIMT-1 cells", "value": "90 ± 0.02", "unit": "nM"}]}]}
